According to ChEMBL document CHEMBL1123585, “Differential effects of N-terminal modifications on the biological potencies of growth hormone releasing factor analogues with varying chain lengths” (1987):

Assays:
[1] = target: T1, Growth hormone-releasing hormone receptor (Rattus norvegicus) (UniProt Q02644); test: Tested for the potency of growth hormone (GRF) on subcutaneous administration in anesthetized male Charles River rats; type: functional, organism-based
T1 sequence (whole entry): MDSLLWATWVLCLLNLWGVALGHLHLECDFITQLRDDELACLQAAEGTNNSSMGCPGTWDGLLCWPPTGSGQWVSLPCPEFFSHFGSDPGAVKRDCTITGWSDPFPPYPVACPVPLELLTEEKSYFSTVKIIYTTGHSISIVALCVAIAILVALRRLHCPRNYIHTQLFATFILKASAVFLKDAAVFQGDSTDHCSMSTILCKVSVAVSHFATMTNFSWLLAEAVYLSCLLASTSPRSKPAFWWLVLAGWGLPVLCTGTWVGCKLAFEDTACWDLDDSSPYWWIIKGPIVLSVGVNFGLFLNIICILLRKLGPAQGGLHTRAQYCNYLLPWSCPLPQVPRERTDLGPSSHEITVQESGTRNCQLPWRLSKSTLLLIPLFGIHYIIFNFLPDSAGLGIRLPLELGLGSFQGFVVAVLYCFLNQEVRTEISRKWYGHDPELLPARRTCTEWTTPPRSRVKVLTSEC
In short: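 Pentobarbital-anesthetized male rats (175-275 g), six to nine per group, received two subcutaneous doses of analogue or of reference GRF(1-29)NH2, in 0.5 mL, 30 min after anesthesia. Plasma GH measured by RIA 15 min later. Potency with 95% confidence limits calculated from a four-point assay design by the Pugsley method.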

Rattus norvegicus [2] = test: Effect on growth hormone release (GRF) was determined in nembutal-anesthetized rat, at dose of 25 ug/100 g body weight.; type: functional, organism-based
In short: (§1)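 Male Charles River rats (175-275 g), anesthetized with sodium pentobarbital 6 mg/100 g body weight. Six to nine per group. Peptide or saline given subcutaneously in 0.5 mL, 30 min after anesthetic. Jugular vein blood taken 15 min post-injection. Plasma GH measured by radioimmunoassay and reported as ng/mL, mean ± SEM.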

[3] = target: T1, Growth hormone-releasing hormone receptor (Rattus norvegicus); test: In vitro rat pituitary cell growth hormone response was obtained; type: functional, cell-based; details: Pituitary gland cell
Rattus norvegicus [4] = test: Effect on growth hormone release (GRF) was determined in nembutal-anesthetized rat, at dose of 62.5 ug/100 g body weight.; type: functional, organism-based; in short: as §1
[5] = target: T1, Growth hormone-releasing hormone receptor (Rattus norvegicus); test: Effect on growth hormone release(GRF) was determined in nembutal-anesthetized rat, at dose of 100 ug/100 g body weight.; type: functional; in short: as §1
Rattus norvegicus [6] = test: Effect on growth hormone release(GRF) was determined in nembutal-anesthetized rat, at dose of 40 ug/100 g body weight.; type: functional, organism-based; in short: as §1
Rattus norvegicus [7] = test: Effect on growth hormone release(GRF) was determined in nembutal-anesthetized rat, at dose of 0.4 ug/100 g body weight.; type: functional, organism-based; in short: as §1
Rattus norvegicus [8] = test: Effect on growth hormone release(GRF) was determined in nembutal-anesthetized rat, at dose of 1 ug/100 g body weight.; type: functional, organism-based; in short: as §1
Rattus norvegicus [9] = test: Effect on growth hormone release(GRF) was determined in nembutal-anesthetized rat, at dose of 25 ug/100 g body weight.; type: functional, organism-based; in short: as §1
Rattus norvegicus [10] = test: Effect on growth hormone release(GRF) was determined in nembutal-anesthetized rat, at dose of 10 ug/100 g body weight.; type: functional, organism-based; in short: as §1
Rattus norvegicus [11] = test: Effect on growth hormone release(GRF) was determined in nembutal-anesthetized rat, at dose of 80 ug/100 g body weight.; type: functional, organism-based; in short: as §1
Rattus norvegicus [12] = test: Effect on growth hormone release(GRF) was determined in nembutal-anesthetized rat, at dose of 32 ug/100 g body weight.; type: functional, organism-based; in short: as §1
Rattus norvegicus [13] = test: Effect on growth hormone release(GRF) was determined in nembutal-anesthetized rat, at dose of 200 ug/100 g body weight.; type: functional, organism-based; in short: as §1
Rattus norvegicus [14] = test: Effect on growth hormone release(GRF) was determined in nembutal-anesthetized rat, at dose of 0.5 ug/100 g body weight.; type: functional, organism-based; in short: as §1
Rattus norvegicus [15] = species on record: Rattus norvegicus; test: In vitro rat pituitary cell growth hormone response to the compound was obtained; type: functional, Pituitary gland cell
Rattus norvegicus [16] = test: Effect on growth hormone release(GRF) was determined in nembutal-anesthetized rat, at dose of 0.2 ug/100 g body weight.; type: functional, organism-based; in short: as §1
Rattus norvegicus [17] = test: Effect on growth hormone release(GRF) was determined in nembutal-anesthetized rat, at dose of 50 ug/100 g body weight.; type: functional, organism-based; in short: as §1
Rattus norvegicus [18] = test: Effect on growth hormone release(GRF) was determined in nembutal-anesthetized rat, at dose of 125 ug/100 g body weight.; type: functional, organism-based; in short: as §1

Compound: H-YADAIFTNSYRKVLGQLSARKLLQDILSR-NH2
- Potency [1]: 57%
- Plasma GH release (Rattus norvegicus [2]): 1410 ng/mL
- Potency [3]: 2%
- Plasma GH release (Rattus norvegicus [4]): 1720 ng/mL

Compound: CC[C@H](C)[C@H](NC(=O)[C@H](C)NC(=O)[C@H](CC(=O)O)NC(=O)[C@@H](C)NC(=O)[C@@H](N)Cc1ccc(O)cc1)C(=O)N[C@@H](Cc1ccccc1)C(=O)N[C@H](C(=O)N[C@@H](CC(N)=O)C(=O)N[C@@H](CO)C(=O)N[C@@H](Cc1ccc(O)cc1)C(=O)N[C@@H](CCCN=C(N)N)C(=O)N[C@@H](CCCCN)C(=O)N[C@H](C(=O)N[C@@H](CC(C)C)C(=O)NCC(=O)N[C@@H](CCC(N)=O)C(=O)N[C@@H](CC(C)C)C(=O)N[C@@H](CO)C(=O)N[C@@H](C)C(=O)N[C@@H](CCCN=C(N)N)C(=O)N[C@@H](CCCCN)C(=O)N[C@@H](CC(C)C)C(=O)N[C@@H](CC(C)C)C(=O)N[C@@H](CCC(N)=O)C(=O)N[C@@H](CC(=O)O)C(=O)N[C@H](C(=O)N[C@@H](CC(C)C)C(N)=O)[C@@H](C)CC)C(C)C)[C@@H](C)O (stereo in doubt; 3)
- Potency [1]: < 5%
- Plasma GH release [5]: 507 ng/mL
- Potency [3]: 0.001%
- Plasma GH release (Rattus norvegicus [6]): 741 ng/mL

Compound: CC[C@H](C)[C@H](NC(=O)[C@H](C)NC(=O)[C@H](CC(=O)O)NC(=O)[C@@H](C)N(C)C(=O)[C@@H](N)Cc1ccc(O)cc1)C(=O)N[C@@H](Cc1ccccc1)C(=O)N[C@H](C(=O)N[C@@H](CC(N)=O)C(=O)N[C@@H](CO)C(=O)N[C@@H](Cc1ccc(O)cc1)C(=O)N[C@@H](CCCN=C(N)N)C(=O)N[C@@H](CCCCN)C(=O)N[C@H](C(=O)N[C@@H](CC(C)C)C(=O)NCC(=O)N[C@@H](CCC(N)=O)C(=O)N[C@@H](CC(C)C)C(=O)N[C@@H](CO)C(=O)N[C@@H](C)C(=O)N[C@@H](CCCN=C(N)N)C(=O)N[C@@H](CCCCN)C(=O)N[C@@H](CC(C)C)C(=O)N[C@@H](CC(C)C)C(=O)N[C@@H](CCC(N)=O)C(=O)N[C@@H](CC(=O)O)C(=O)N[C@H](C(=O)N[C@@H](CCSC)C(=O)N[C@@H](CO)C(=O)N[C@@H](CCCN=C(N)N)C(N)=O)[C@@H](C)CC)C(C)C)[C@@H](C)O
- Potency [1]: 1630%
- Plasma GH release (Rattus norvegicus [7]): 761 ng/mL
- Plasma GH release (Rattus norvegicus [8]): 1720 ng/mL

Compound: CC[C@H](C)[C@H](NC(=O)[C@H](C)NC(=O)[C@H](CC(=O)O)NC(=O)[C@H](C)NC(=O)[C@@H](N)Cc1ccc(O)cc1)C(=O)N[C@@H](Cc1ccccc1)C(=O)N[C@H](C(=O)N[C@@H](CC(N)=O)C(=O)N[C@@H](CO)C(=O)N[C@@H](Cc1ccc(O)cc1)C(=O)N[C@@H](CCCN=C(N)N)C(=O)N[C@@H](CCCCN)C(=O)N[C@H](C(=O)N[C@@H](CC(C)C)C(=O)NCC(=O)N[C@@H](CCC(N)=O)C(=O)N[C@@H](CC(C)C)C(=O)N[C@@H](CO)C(=O)N[C@@H](C)C(=O)N[C@@H](CCCN=C(N)N)C(=O)N[C@@H](CCCCN)C(=O)N[C@@H](CC(C)C)C(=O)N[C@@H](CC(C)C)C(=O)N[C@@H](CCC(N)=O)C(=O)N[C@@H](CC(=O)O)C(=O)N[C@H](C(=O)N[C@@H](CCSC)C(=O)N[C@@H](CO)C(=O)N[C@@H](CCCN=C(N)N)C(N)=O)[C@@H](C)CC)C(C)C)[C@@H](C)O
- Potency [1]: 100%
- Potency [3]: 100%
- Plasma GH release (Rattus norvegicus [9]): 2570 ng/mL
- Plasma GH release (Rattus norvegicus [10]): 1180 ng/mL

Compound: CC[C@H](C)[C@H](NC(=O)[C@H](C)NC(=O)[C@H](CC(=O)O)NC(=O)[C@@H](C)NC(=O)[C@@H](N)Cc1ccc(O)cc1)C(=O)N[C@@H](Cc1ccccc1)C(=O)N[C@H](C(=O)N[C@@H](CC(N)=O)C(=O)N[C@@H](CO)C(=O)N[C@@H](Cc1ccc(O)cc1)C(=O)N[C@@H](CCCN=C(N)N)C(=O)N[C@@H](CCCCN)C(=O)N[C@H](C(=O)N[C@@H](CC(C)C)C(=O)NCC(=O)N[C@@H](CCC(N)=O)C(=O)N[C@@H](CC(C)C)C(=O)N[C@@H](CO)C(=O)N[C@@H](C)C(=O)N[C@@H](CCCN=C(N)N)C(=O)N[C@@H](CCCCN)C(=O)N[C@@H](CC(C)C)C(=O)N[C@@H](CC(C)C)C(=O)N[C@@H](CCC(N)=O)C(N)=O)C(C)C)[C@@H](C)O
- Potency [1]: 16%
- Plasma GH release (Rattus norvegicus [11]): 1370 ng/mL
- Potency [3]: 0.004%
- Plasma GH release (Rattus norvegicus [12]): 499 ng/mL

Compound: CC[C@H](C)[C@H](NC(=O)[C@H](C)NC(=O)[C@H](CC(=O)O)NC(=O)[C@@H](C)NC(=O)[C@@H](N)Cc1ccc(O)cc1)C(=O)N[C@@H](Cc1ccccc1)C(=O)N[C@H](C(=O)N[C@@H](CC(N)=O)C(=O)N[C@@H](CO)C(=O)N[C@@H](Cc1ccc(O)cc1)C(=O)N[C@@H](CCCN=C(N)N)C(=O)N[C@@H](CCCCN)C(=O)N[C@H](C(=O)N[C@@H](CC(C)C)C(=O)NCC(=O)N[C@@H](CCC(N)=O)C(=O)N[C@@H](CC(C)C)C(=O)N[C@@H](CO)C(=O)N[C@@H](C)C(=O)N[C@@H](CCCN=C(N)N)C(=O)N[C@@H](CCCCN)C(=O)N[C@@H](CC(C)C)C(=O)N[C@@H](CC(C)C)C(=O)N[C@@H](CCC(N)=O)C(=O)N[C@@H](CC(=O)O)C(=O)N[C@H](C(=O)N[C@@H](CC(C)C)C(N)=O)[C@@H](C)CC)C(C)C)[C@@H](C)O (stereo in doubt; 4)
- Potency [1]: 7%
- Plasma GH release (Rattus norvegicus [11]): 742 ng/mL
- Plasma GH release (Rattus norvegicus [13]): 1500 ng/mL
- Potency [3]: 0.0004%

Compound: CC[C@H](C)[C@H](NC(=O)[C@H](C)NC(=O)[C@H](CC(=O)O)NC(=O)[C@@H](C)NC(=O)[C@@H](N)Cc1ccc(O)cc1)C(=O)N[C@@H](Cc1ccccc1)C(=O)N[C@H](C(=O)N[C@@H](CC(N)=O)C(=O)N[C@@H](CO)C(=O)N[C@@H](Cc1ccc(O)cc1)C(=O)N[C@@H](CCCN=C(N)N)C(=O)N[C@@H](CCCCN)C(=O)N[C@H](C(=O)N[C@@H](CC(C)C)C(=O)NCC(=O)N[C@@H](CCC(N)=O)C(=O)N[C@@H](CC(C)C)C(=O)N[C@@H](CO)C(=O)N[C@@H](C)C(=O)N[C@@H](CCCN=C(N)N)C(=O)N[C@@H](CCCCN)C(=O)N[C@@H](CC(C)C)C(=O)N[C@@H](CC(C)C)C(=O)N[C@@H](CCC(N)=O)C(=O)N[C@@H](CC(=O)O)C(=O)N[C@H](C(=O)N[C@@H](CCSC)C(=O)N[C@@H](CO)C(=O)N[C@@H](CCCN=C(N)N)C(N)=O)[C@@H](C)CC)C(C)C)[C@@H](C)O
- Plasma GH release (Rattus norvegicus [14]): 2180 ng/mL
- Potency [1]: 4450%
- Potency (Rattus norvegicus [15]): 5340%
- Plasma GH release (Rattus norvegicus [16]): 1210 ng/mL

Compound: CC[C@H](C)[C@H](NC(=O)[C@H](C)NC(=O)[C@H](CC(=O)O)NC(=O)[C@@H](C)NC(=O)[C@@H](N)Cc1ccc(O)cc1)C(=O)N[C@@H](Cc1ccccc1)C(=O)N[C@H](C(=O)N[C@@H](CC(N)=O)C(=O)N[C@@H](CO)C(=O)N[C@@H](Cc1ccc(O)cc1)C(=O)N[C@@H](CCCN=C(N)N)C(=O)N[C@@H](CCCCN)C(=O)N[C@H](C(=O)N[C@@H](CC(C)C)C(=O)NCC(=O)N[C@@H](CCC(N)=O)C(=O)N[C@@H](CC(C)C)C(=O)N[C@@H](CO)C(=O)N[C@@H](C)C(=O)N[C@@H](CCCN=C(N)N)C(=O)N[C@@H](CCCCN)C(=O)N[C@@H](CC(C)C)C(=O)N[C@@H](CC(C)C)C(=O)N[C@@H](CCCN=C(N)N)C(N)=O)C(C)C)[C@@H](C)O
- Potency [1]: 20%
- Plasma GH release (Rattus norvegicus [17]): 1020 ng/mL
- Plasma GH release (Rattus norvegicus [18]): 2790 ng/mL
